{"data": "Measurements of several laboratories", "target": "Serine/threonine-protein kinase MRCK beta (CDC42BPB, Homo sapiens, UniProt Q9Y5S2)", "note": "Lines come from different studies, so protocols differ."}
{"Compound": "CCN(CC)CCNC(=O)c1c(C)[nH]c(/C=C2\\C(=O)Nc3ccc(F)cc32)c1C", "observed": "enzyme activity", "mode": "inhibitor", "concentration": "10 µM", "measurement": "inhibition", "value": "17%"}
{"Compound": "COc1cc2ncnc(Nc3ccc(Oc4ccccc4)cc3C)c2cc1OC", "observed": "enzyme activity", "mode": "inhibitor", "concentration": "1 µM", "measurement": "inhibition", "value": "-5%"}
{"Compound": "CNCc1ccccc1-c1csc([C@H](C)Nc2nc(C)nc3cc(OC)c(OC)cc23)c1", "observed": "cell-free assay", "method": "competition with immobilised ligand", "concentration": "1 µM", "measurement": "remaining binding", "value": "100%"}
{"Compound": "CCCOc1ccc(OC)c(F)c1C(=O)c1ccc(C(=O)N[C@@H]2CNC[C@H]2NC(=O)c2ccc3[nH]ncc3c2)cc1", "observed": "enzyme activity", "mode": "inhibitor", "concentration": "0.1 µM", "measurement": "remaining activity", "value": "34%"}
{"Compound": "CCN(CC)CCNC(=O)c1c(C)[nH]c(/C=C2\\C(=O)Nc3ccc(Cl)cc32)c1C", "observed": "enzyme activity", "mode": "inhibitor", "concentration": "0.5 µM", "measurement": "remaining activity", "value": "96.1%"}
{"Compound": "Cc1cc(NC(=O)c2cccc3cc(-c4cccc5[nH]nc(N)c45)ccc23)ccc1F", "observed": "enzyme activity", "mode": "inhibitor", "concentration": "0.1 µM", "measurement": "activity vs control", "value": "100%"}
{"Compound": "O=C1Nc2ccc(Cl)cc2C1=Cc1cc(Cl)c(O)c(Cl)c1", "observed": "cell-free assay", "concentration": "0.5 µM", "measurement": "remaining signal", "value": "91.4%"}
{"Compound": "CC/C(=N\\NC(=O)C(C)Nc1ccccc1)c1ccc(O)c(C)c1O (centres unmarked)", "observed": "enzyme activity", "mode": "inhibitor", "concentration": "0.1 µM", "measurement": "inhibition", "value": "7.1%"}
{"Compound": "COc1cccc2c(NCc3ccccc3)nc(-n3c(N)nc4ccccc43)nc12", "observed": "target engagement in cells", "mode": "inhibitor", "method": "chemoproteomics", "concentration": "20 mM", "measurement": "inhibition", "value": "-1.3%"}
{"Compound": "COc1cccc(CNC(=O)c2nc3scc(COCc4ccc(C(=O)O)cc4)c3c(=O)[nH]2)c1", "observed": "cell-free assay", "method": "competition with immobilised ligand", "concentration": "1 µM", "measurement": "remaining binding", "value": "99.5%"}
{"Compound": "CCN(CC)c1ccc(C2=NNC(=O)CC2C)cc1[N+](=O)[O-] (centres unmarked)", "observed": "enzyme activity", "mode": "inhibitor", "concentration": "10 µM", "measurement": "remaining activity", "value": "101%"}
{"Compound": "CC(C)(C)c1nc2c(s1)c1nc(N)ncc1c1ccc(NS(=O)(=O)c3c(F)cccc3F)c(F)c12", "observed": "enzyme activity", "mode": "inhibitor", "method": "radiometric", "concentration": "1 µM", "measurement": "remaining activity", "value": "100%"}
{"Compound": "O=C(Nc1cnn(-c2csc(C(=O)NC3COC3)c2)c1)Nc1ccccc1Cl", "observed": "enzyme activity", "mode": "inhibitor", "concentration": "5 µM", "measurement": "remaining activity", "value": "97.1%"}
{"Compound": "CN([C@@H]1CCc2c(CC(=O)O)c3cc(S(C)(=O)=O)ccc3n2C1)S(=O)(=O)c1ccc(F)cc1", "observed": "cell-free assay", "method": "competition with immobilised ligand", "concentration": "1 µM", "measurement": "remaining binding", "value": "100%"}
{"Compound": "COc1cc(Cl)c(C(=O)N[C@@H](CN[C@H]2CC[C@@H](N)CC2)Cc2ccc(C#N)cc2)cc1-c1ccc(CN[C@H](C)c2ccc(C)cc2)o1", "observed": "enzyme activity", "mode": "inhibitor", "concentration": "1 µM", "measurement": "remaining activity", "value": "100%"}
{"Compound": "O=C1NC(=O)c2cc(Nc3ccc(F)cc3)c(Nc3ccc(F)cc3)cc21", "observed": "cell-free assay", "concentration": "0.5 µM", "measurement": "remaining signal", "value": "100%"}
{"Compound": "CN(c1ccnc(CNc2nc(Nc3ccc4c(c3)CC(=O)N4)ncc2C(F)(F)F)n1)S(C)(=O)=O", "observed": "cell-free assay", "method": "competition with immobilised ligand", "concentration": "1 µM", "measurement": "remaining binding", "value": "100%"}
{"Compound": "O=c1c2ccccc2[nH]c(=S)n1CCN1CCC(=C(c2ccc(F)cc2)c2ccc(F)cc2)CC1", "observed": "enzyme activity", "mode": "inhibitor", "concentration": "0.5 µM", "measurement": "remaining activity", "value": "106%"}
{"Compound": "CN1CCN(c2cnc3c(C4CCN(C(=O)c5ccc(OC(F)(F)F)cc5N)CC4)ncnc3c2)CC1", "observed": "cell-free assay", "method": "competition with immobilised ligand", "concentration": "1 µM", "measurement": "remaining binding", "value": "100%"}
{"Compound": "CNC(=O)c1cc(Oc2ccc(NC(=O)Nc3ccc(Cl)c(C(F)(F)F)c3)cc2)ccn1", "observed": "enzyme activity", "mode": "inhibitor", "concentration": "10 µM", "measurement": "inhibition", "value": "0%"}
{"Compound": "Cc1noc([C@H]2C[C@@H](c3ccc(C(F)(F)F)cc3)CN(C(=O)N3CCS(=O)(=O)C3)C2)n1", "observed": "cell-free assay", "method": "competition with immobilised ligand", "concentration": "1 µM", "measurement": "remaining binding", "value": "100%"}
{"Compound": "Cc1ccc(Nc2nccc(N(C)c3ccc4c(C)n(C)nc4c3)n2)cc1S(N)(=O)=O", "observed": "enzyme activity", "mode": "inhibitor", "concentration": "10 µM", "measurement": "inhibition", "value": "11%"}
{"Compound": "O=C(NS(=O)(=O)c1ccc(NCC2CCOCC2)c([N+](=O)[O-])c1)c1ccc(N2CCN(Cc3ccc(C(F)(F)F)cc3-c3ccc(Cl)cc3)CC2)cc1Oc1cnc2[nH]ccc2c1", "observed": "cell-free assay", "method": "competition with immobilised ligand", "concentration": "1 µM", "measurement": "remaining binding", "value": "94%"}
{"Compound": "CCCS(=O)(=O)Nc1ccc(F)c(C(=O)c2c[nH]c3ncc(-c4ccc(Cl)cc4)cc23)c1F", "observed": "enzyme activity", "mode": "inhibitor", "concentration": "1 µM", "measurement": "inhibition", "value": "< 10%"}
{"Compound": "Cc1c(C(=O)O)cc(-c2ccc(C3CCNCC3)cc2)c2ccc(-c3ccc(C(F)(F)F)cc3)cc12", "observed": "cell-free assay", "method": "competition with immobilised ligand", "concentration": "1 µM", "measurement": "remaining binding", "value": "100%"}
{"Compound": "Cc1ccc(NC(=O)c2ccc(C)c(C(F)(F)F)c2)cc1C#Cc1nn(C2CCC(O)CC2)c2ncnc(N)c12 (centres unmarked)", "observed": "cell-free assay", "concentration": "10 µM", "measurement": "remaining signal", "value": "87%"}
